Each block holds one compound with its values, some of them ahead of it.
How the values were obtained:
[1] = target: Mitogen-activated protein kinase kinase kinase 8 (Homo sapiens, UniProt P41279); experiment: Inhibition of Tpl2 by ELISA
Monocyte = experiment: Inhibition of LPS-stimulated TNFalpha production in monocytes; type: functional, Homo sapiens
Blood = experiment: Inhibition of LPS-stimulated TNFalpha production in human blood; type: functional
[2] = target: Epidermal growth factor receptor (Homo sapiens, UniProt P00533)
CYP3A4 = CYP3A4 (Homo sapiens, UniProt P08684); experiment: Inhibition of CYP3A4 at 3 uM; type: ADME
[3] = target: MAP kinase-activated protein kinase 2 (Homo sapiens, UniProt P49137); experiment: Inhibition of MK2
[4] = target: Ribosomal protein S6 kinase beta-1 (Homo sapiens, UniProt P23443); experiment: Inhibition of S6K
[5] = target: Protein kinase C alpha type (Homo sapiens, UniProt P17252); experiment: Inhibition of PKCalpha
[6] = target: cAMP-dependent protein kinase (PKA) (Homo sapiens, UniProt P22694+P17612+P22612); experiment: Inhibition of PKA; type: protein assay
[7] = target: Proto-oncogene tyrosine-protein kinase Src (Homo sapiens, UniProt P12931); experiment: Inhibition of Src
[8] = target: Mitogen-activated protein kinase 14 (Homo sapiens, UniProt Q16539); experiment: Inhibition of p38alpha
[9] = Half life in Sprague-Dawley rat at 5 mg/kg, iv; type: ADME, organism-based; parameters: dose 5 mg/kg, route intravenous; details: in vivo
Outline: (§1)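 Female Sprague-Dawley rats were dosed by the iv or oral route. Parameters are reported as means of individual-animal pharmacokinetic values.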

[10] = Plasma clearance in Sprague-Dawley rat at 5 mg/kg, iv; type: ADME, organism-based; parameters: dose 5 mg/kg, route intravenous; outline: as §1
physchem = details: buffer, pH 7.4
CaM kinase II = CaM kinase II (Homo sapiens, UniProt Q13557+Q13555+Q13554+Q9UQM7)
[11] = Bioavailability in Sprague-Dawley rat at 25 mg/kg, po; type: ADME, organism-based; details: in vivo; outline: as §1
Cytochrome P450 3A4 = Cytochrome P450 3A4 (Homo sapiens, UniProt P08684)
[12] = Half life in Sprague-Dawley rat at 25 mg/kg, po; type: ADME, organism-based; parameters: dose 25 mg/kg, route oral; details: in vivo; outline: as §1
[13] = Permeability at pH 7.4 by PAMPA method; type: ADME; details: read-out: permeability
Outline: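 Passive permeability was measured by high-resolution PAMPA at pH 7.4.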

Rattus norvegicus = experiment: AUC (0 to infinity) in Sprague-Dawley rat at 25 mg/kg, po; type: ADME, organism-based, Plasma; parameters: dose 25 mg/kg, route oral; details: in vivo; outline: as §1
[14] = Volume of distribution at steady state in Sprague-Dawley rat at 5 mg/kg, iv; type: ADME, organism-based; parameters: dose 5 mg/kg, route intravenous; details: in vivo, read-out: Vss; outline: as §1
[15] = target: Mitogen-activated protein kinase 8 (Homo sapiens, UniProt P45983); experiment: Inhibition of Jnk1
[16] = Metabolic stability in human liver microsomes; type: ADME, Microsome
Outline: (§2)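 Compound was incubated with liver microsomes from the stated species. Stability is expressed as parent half-life (t1/2, min). Metabolites were also profiled.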

[17] = Metabolic stability in rat liver microsomes; type: ADME, Microsome; outline: as §2
[18] = Metabolic stability in mouse liver microsomes; type: ADME, Microsome; outline: as §2

Mitogen-activated protein kinase kinase kinase 8, sequence (P41279 whole entry): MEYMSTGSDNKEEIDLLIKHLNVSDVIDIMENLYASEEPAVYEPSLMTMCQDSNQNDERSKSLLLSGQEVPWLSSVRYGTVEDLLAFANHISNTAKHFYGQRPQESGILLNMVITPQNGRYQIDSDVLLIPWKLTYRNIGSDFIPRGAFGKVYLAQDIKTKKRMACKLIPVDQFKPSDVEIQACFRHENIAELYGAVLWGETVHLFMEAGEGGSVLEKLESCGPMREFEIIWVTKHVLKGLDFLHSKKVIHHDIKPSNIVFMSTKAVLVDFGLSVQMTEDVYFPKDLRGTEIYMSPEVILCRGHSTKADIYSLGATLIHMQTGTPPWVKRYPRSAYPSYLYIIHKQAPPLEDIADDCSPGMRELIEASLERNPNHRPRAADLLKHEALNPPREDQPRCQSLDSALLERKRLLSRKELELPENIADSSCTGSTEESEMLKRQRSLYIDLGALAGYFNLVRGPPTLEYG
Epidermal growth factor receptor, sequence (P00533 whole entry): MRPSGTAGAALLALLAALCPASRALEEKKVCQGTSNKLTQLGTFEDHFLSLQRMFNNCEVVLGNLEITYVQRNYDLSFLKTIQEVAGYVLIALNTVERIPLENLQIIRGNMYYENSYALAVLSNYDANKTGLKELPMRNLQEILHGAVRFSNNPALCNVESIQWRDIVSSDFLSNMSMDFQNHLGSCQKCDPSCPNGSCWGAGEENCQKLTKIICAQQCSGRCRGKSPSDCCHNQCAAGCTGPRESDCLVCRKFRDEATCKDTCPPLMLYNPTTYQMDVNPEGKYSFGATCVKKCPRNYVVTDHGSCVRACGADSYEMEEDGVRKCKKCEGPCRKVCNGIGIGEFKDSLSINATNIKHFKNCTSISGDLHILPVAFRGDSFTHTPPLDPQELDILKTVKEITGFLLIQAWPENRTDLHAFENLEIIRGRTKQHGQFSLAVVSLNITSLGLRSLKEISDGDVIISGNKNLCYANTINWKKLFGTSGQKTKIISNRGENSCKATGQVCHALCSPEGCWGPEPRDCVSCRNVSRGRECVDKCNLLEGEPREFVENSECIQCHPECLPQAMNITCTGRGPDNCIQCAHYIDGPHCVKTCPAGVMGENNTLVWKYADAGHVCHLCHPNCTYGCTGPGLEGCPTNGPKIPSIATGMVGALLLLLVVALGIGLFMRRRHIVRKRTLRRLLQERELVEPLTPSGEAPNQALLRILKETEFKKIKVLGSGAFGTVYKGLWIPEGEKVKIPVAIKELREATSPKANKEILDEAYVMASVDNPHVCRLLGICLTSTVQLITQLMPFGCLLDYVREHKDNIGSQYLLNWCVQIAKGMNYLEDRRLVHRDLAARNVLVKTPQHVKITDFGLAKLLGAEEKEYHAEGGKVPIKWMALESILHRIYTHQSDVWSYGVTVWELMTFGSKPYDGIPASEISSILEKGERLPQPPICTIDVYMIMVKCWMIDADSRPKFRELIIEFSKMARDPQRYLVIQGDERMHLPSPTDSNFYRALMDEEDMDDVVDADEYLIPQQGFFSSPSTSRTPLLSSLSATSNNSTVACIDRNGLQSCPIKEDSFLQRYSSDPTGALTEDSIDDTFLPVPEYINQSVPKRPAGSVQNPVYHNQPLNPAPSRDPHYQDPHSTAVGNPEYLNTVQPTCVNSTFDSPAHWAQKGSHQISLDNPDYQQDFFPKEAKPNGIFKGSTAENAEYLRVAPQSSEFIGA
MAP kinase-activated protein kinase 2, sequence (P49137 whole entry): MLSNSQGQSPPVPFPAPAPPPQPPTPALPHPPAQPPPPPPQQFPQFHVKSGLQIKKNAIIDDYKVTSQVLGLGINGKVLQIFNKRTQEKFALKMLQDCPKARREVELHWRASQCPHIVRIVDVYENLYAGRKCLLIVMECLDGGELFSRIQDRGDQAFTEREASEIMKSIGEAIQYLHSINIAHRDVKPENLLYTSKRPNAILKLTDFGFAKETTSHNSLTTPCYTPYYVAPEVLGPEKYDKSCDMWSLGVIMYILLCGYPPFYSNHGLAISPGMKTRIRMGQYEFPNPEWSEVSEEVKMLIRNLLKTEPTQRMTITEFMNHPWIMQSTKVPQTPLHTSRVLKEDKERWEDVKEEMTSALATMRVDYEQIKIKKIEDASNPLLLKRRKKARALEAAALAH
Ribosomal protein S6 kinase beta-1, sequence (P23443 whole entry): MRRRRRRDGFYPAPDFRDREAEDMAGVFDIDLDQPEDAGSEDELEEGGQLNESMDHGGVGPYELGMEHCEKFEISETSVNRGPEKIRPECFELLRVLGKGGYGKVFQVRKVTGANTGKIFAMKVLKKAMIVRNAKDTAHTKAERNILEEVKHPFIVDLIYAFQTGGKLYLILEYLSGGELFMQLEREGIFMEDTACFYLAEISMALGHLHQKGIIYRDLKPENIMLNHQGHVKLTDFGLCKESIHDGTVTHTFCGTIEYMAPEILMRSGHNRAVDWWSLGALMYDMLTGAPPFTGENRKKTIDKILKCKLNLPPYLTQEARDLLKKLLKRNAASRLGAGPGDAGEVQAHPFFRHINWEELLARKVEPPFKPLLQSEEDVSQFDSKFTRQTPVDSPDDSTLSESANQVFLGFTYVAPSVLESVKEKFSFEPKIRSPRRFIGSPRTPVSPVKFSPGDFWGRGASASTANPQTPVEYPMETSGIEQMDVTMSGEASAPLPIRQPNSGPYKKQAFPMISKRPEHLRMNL
Proto-oncogene tyrosine-protein kinase Src, sequence (P12931 2-536 limits assumed): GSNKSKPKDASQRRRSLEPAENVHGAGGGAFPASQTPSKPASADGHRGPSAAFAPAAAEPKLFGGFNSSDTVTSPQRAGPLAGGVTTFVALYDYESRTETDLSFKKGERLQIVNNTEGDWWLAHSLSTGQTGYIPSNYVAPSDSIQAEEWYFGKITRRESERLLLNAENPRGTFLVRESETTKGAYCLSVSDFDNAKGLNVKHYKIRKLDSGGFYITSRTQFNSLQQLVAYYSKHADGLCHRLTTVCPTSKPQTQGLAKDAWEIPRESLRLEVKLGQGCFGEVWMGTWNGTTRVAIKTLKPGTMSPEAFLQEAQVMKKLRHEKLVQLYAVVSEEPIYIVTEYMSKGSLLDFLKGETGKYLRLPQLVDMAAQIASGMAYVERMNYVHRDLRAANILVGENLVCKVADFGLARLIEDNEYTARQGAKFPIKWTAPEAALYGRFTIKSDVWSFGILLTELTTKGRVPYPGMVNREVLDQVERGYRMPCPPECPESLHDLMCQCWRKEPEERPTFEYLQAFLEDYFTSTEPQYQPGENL
Mitogen-activated protein kinase 14, sequence (Q16539 whole entry): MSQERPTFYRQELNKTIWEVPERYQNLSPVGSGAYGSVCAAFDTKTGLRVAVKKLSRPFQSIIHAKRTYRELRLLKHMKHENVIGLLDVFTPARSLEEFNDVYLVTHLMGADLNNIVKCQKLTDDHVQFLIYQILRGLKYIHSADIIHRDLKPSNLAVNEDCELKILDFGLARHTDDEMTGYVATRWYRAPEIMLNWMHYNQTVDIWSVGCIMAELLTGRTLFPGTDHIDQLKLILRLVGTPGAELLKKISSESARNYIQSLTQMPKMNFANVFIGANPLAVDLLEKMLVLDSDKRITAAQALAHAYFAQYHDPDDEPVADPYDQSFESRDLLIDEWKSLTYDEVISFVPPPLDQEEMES
CYP3A4, sequence (P08684 whole entry): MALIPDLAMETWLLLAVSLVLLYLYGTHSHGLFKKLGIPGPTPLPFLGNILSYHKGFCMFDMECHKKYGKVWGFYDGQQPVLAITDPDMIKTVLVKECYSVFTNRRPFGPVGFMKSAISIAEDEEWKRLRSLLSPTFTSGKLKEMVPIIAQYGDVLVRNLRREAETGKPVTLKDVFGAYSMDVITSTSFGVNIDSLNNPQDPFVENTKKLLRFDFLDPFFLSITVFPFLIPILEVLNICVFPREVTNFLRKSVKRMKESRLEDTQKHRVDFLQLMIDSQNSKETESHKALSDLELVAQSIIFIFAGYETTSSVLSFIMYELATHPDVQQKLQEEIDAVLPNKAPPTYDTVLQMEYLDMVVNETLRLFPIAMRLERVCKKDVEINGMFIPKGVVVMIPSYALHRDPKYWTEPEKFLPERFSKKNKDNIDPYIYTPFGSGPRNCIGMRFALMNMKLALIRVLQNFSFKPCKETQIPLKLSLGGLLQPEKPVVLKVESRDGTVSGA
Cytochrome P450 3A4, sequence (P08684 whole entry): as above

Compound: N#Cc1cnc2c(Cl)cc(NCCc3c[nH]cn3)cc2c1Nc1ccc(F)c(Cl)c1
Activity (Blood): >20 µM

Compound: N#Cc1cnc2c(Br)cc(NC(=O)Cc3cnc[nH]3)cc2c1Nc1ccc(F)c(Cl)c1
IC50 [1]: > 5 µM

Compound: Cn1cncc1CNc1cc(Cl)c2ncc(C#N)c(Nc3ccc(F)c(Cl)c3)c2c1
Activity (Blood): >20 µM

Compound: N#Cc1cnc2c(Cl)cc(NCC(=O)O)cc2c1Nc1ccc(F)c(Cl)c1
IC50 [1]: 0.2 µM | Inhibitory concentration (Monocyte): >5000 nM | Activity (Blood): >20 µM

Compound: CCc1[nH]cnc1CNc1cc(Cl)c2ncc(C#N)c(Nc3ccc(F)c(Cl)c3)c2c1
Activity (Blood): 7.5 µM

Compound: CN(C)CCCn1cc(CNc2cc(Br)c3ncc(C#N)c(Nc4ccc(F)c(Cl)c4)c3c2)nn1
inhibition at 3 µM (CYP3A4): 66% | Inhibitory concentration (Monocyte): 221 nM | IC50 [3]: > 40 µM | IC50 [4]: > 40 µM | Activity (Blood): 3.08 µM | IC50 [15]: > 40 µM | IC50 [5]: > 40 µM | IC50 [6]: > 40 µM | half-life [12]: 2.6 h | IC50 [7]: > 40 µM | IC50 [8]: > 40 µM | AUC/dose (Rattus norvegicus): < 10 ng·kg·h/mg/mL

Compound: Cn1nccc1CNc1cc(Br)c2ncc(C#N)c(Nc3ccc(F)c(Cl)c3)c2c1
Inhibitory concentration (Monocyte): 665 nM | Activity (Blood): >20 µM

Further lines, with some results ahead:

IC50 [1]: 0.13 µM | IC50 [2]: 2.08 µM
Compound: COc1cc(NCc2c[nH]cn2)cc2c(Nc3ccc(F)c(Cl)c3)c(C#N)cnc12
Inhibitory concentration (Monocyte): 3000 nM | Activity (Blood): >10 µM

IC50 [2]: 5 µM
Compound: C[S+]([O-])c1cc(NCc2c[nH]cn2)cc2c(Nc3ccc(F)c(Cl)c3)c(C#N)cnc12 (stereo not drawn)
Inhibitory concentration (Monocyte): 2130 nM | Activity (Blood): 13.3 µM

IC50 [2]: > 20 µM
Compound: CN(C)C(=O)c1cc(NCc2c[nH]cn2)cc2c(Nc3ccc(F)c(Cl)c3)c(C#N)cnc12
Inhibitory concentration (Monocyte): >1000 nM | Activity (Blood): >10 µM

IC50 [1]: 0.83 µM
Compound: N#Cc1cnc2c(OCC(O)CO)cc(NCc3cnc[nH]3)cc2c1Nc1ccc(F)c(Cl)c1 (stereo not drawn)

IC50 [2]: > 5 µM
Compound: N#Cc1cnc2c(Cl)cc(NCc3cccnc3)cc2c1Nc1ccc(F)c(Cl)c1
Inhibitory concentration (Monocyte): >1000 nM | Activity (Blood): 20 µM

IC50 [1]: 0.02 µM | inhibition at 3 µM (CYP3A4): 96% | IC50 [3]: > 40 µM | IC50 [4]: > 40 µM | IC50 [5]: > 40 µM | IC50 [6]: 10.3 µM | IC50 [7]: 20 µM | IC50 [8]: > 40 µM
Compound: N#Cc1cnc2c(F)cc(NCc3c[nH]cn3)cc2c1Nc1ccc(F)c(Cl)c1
Inhibitory concentration (Monocyte): 510 nM | Activity (Blood): >10 µM

half-life [9]: 0.8 h | clearance [10]: 2.28 L/h/kg | IC50 [3]: 40.1 µM | IC50 [4]: > 40 µM | solubility (physchem): < 0.01 mg/mL | IC50 (CaM kinase II): > 40 µM | bioavailability [11]: < 1% | IC50 [2]: 2.9 µM | IC50 (Cytochrome P450 3A4): 18 µM | IC50 [5]: > 40 µM | IC50 [6]: > 40 µM | half-life [12]: 4.2 h | IC50 [7]: > 40 µM | Papp [13]: < 50 nm/s | IC50 [8]: > 40 µM | AUC/dose (Rattus norvegicus): < 10 ng·kg·h/mg/mL | Vd [14]: 1.6 L/kg
Compound: N#Cc1cnc2c(Cl)cc(NCc3cccc[n+]3[O-])cc2c1Nc1ccc(F)c(Cl)c1
Inhibitory concentration (Monocyte): 1500 nM | Activity (Blood): 11.4 µM

IC50 [2]: 0.156 µM
Compound: CC(=O)c1cc(NCc2c[nH]cn2)cc2c(Nc3ccc(F)c(Cl)c3)c(C#N)cnc12
Inhibitory concentration (Monocyte): 580 nM | Activity (Blood): >10 µM

half-life [9]: 4.4 h | IC50 [1]: 0.02 µM | clearance [10]: 1.14 L/h/kg | IC50 [3]: 40.2 µM | IC50 [4]: > 100 µM | half-life [16]: 0.517 h | solubility (physchem): < 0.01 mg/mL | IC50 (CaM kinase II): > 40 µM | bioavailability [11]: 2% | IC50 [5]: 23.4 µM | IC50 [6]: 40.1 µM | half-life [12]: 8.1 h | half-life [17]: 0.583 h | IC50 [7]: 19.9 µM | Papp [13]: < 50 nm/s | IC50 [8]: 11.2 µM | AUC/dose (Rattus norvegicus): 24 ng·kg·h/mg/mL | Vd [14]: 2.4 L/kg | half-life [18]: 0.383 h
Compound: N#Cc1cnc2c(Cl)cc(NCc3cnc[nH]3)cc2c1Nc1ccc(F)c(Cl)c1
Inhibitory concentration (Monocyte): 350 nM | Activity (Blood): 4.9 µM
